For series [1], the system named is Trypanosoma cruzi. Kind of series: Antitrypanosomal activity against Trypanosoma cruzi (IRHOD/CO/2008/SN3) epimastigotes assessed as plasma membrane with scalloped appearance with undulations and discontinuities at IC25 after 96 hrs by transmission electron microscopic analysis. The class given is functional, organism-based.
Series [2] concerns Trypanosoma cruzi. Briefly: Antitrypanosomal activity against Trypanosoma cruzi (IRHOD/CO/2008/SN3) epimastigotes assessed as disruption of cytoskeleton with disorganization of microtubule structure at IC25 after 96 hrs by transmission electron microscopic analysis. The class given is functional, organism-based.
The test system of series [3] is Trypanosoma cruzi. Kind of series: Antitrypanosomal activity against Trypanosoma cruzi (IRHOD/CO/2008/SN3) infected in BALB/c mouse assessed as reduction in parasite specific antibodies level at 1 mg/kg/day, ip treated from day 5 to day 10 post-infection measured from day 30 to day 120 post-infection by ELISA. The class given is functional, organism-based. Summed up:
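Female BALB/c mice (6–8 weeks, 20–25 g, groups of three) infected ip with 1 × 10⁵ metacyclic forms. Dosed 1 mg/kg/day ip on days 5–10 post-infection; infected untreated controls included. ELISA on blood diluted 1:50 in PBS, using excreted Fe-SOD antigen from epimastigotes, at days 30 and 120. Read-out is ΔA490 (day 120 minus day 30).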
(An ELISA detects its analyte on a solid surface through an enzyme-linked reagent.)

The nature of series [4]: Toxicity in BALB/c mouse assessed as survival at 1 mg/kg/day, ip relative to control. The class given is organism-based. The arrangement: route intraperitoneal. The following applies: in vivo. Summed up: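 Female BALB/c mice (6-8 weeks, 20-25 g), groups of three, infected ip with 1 × 10⁵ T. cruzi SN3 metacyclic forms. Dosing ip at 1 mg/kg/day for five consecutive days (days 5-10 post-infection). Controls were uninfected, infected-untreated and uninfected-treated groups. Mice followed to day 120 post-infection, with deaths recorded.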

For series [5], the system named is Trypanosoma cruzi. Kind of series: Antitrypanosomal activity against Trypanosoma cruzi (IRHOD/CO/2008/SN3) infected in BALB/c mouse assessed as reduction in parasitemia at 1 mg/kg/day, ip treated from day 5 to day 10 post-infection measured on day 30 post-infection relative to control. The class given is functional. More on the design: scale not given: the % may be the effect or the level left. As to conditions: route intraperitoneal. Summed up:
(§1)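 Female BALB/c mice (groups of three) infected ip with 1 × 10⁵ metacyclic forms. Given 1 mg/kg/day ip for five days (days 5–10 post-infection); infected untreated controls included. Mandibular-vein blood (5 µL) diluted 1:15 in citrate/lysis buffer, with trypomastigotes/mL counted every 3–4 days. Mean values reported.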

Series [6] deals with Trypanosoma cruzi. Briefly: Antitrypanosomal activity against Trypanosoma cruzi (IRHOD/CO/2008/SN3) infected in BALB/c mouse assessed as reduction in parasitemia at 1 mg/kg/day, ip treated from day 5 to day 10 post-infection measured on day 14 post-infection. The class given is functional, organism-based. The method in brief: as §1
The test system of series [7] is Trypanosoma cruzi. Briefly: Antitrypanosomal activity against Trypanosoma cruzi (IRHOD/CO/2008/SN3) infected in African green monkey Vero cells assessed as reduction in number of trypomastigotes at IC25 treated for 12 hrs followed by compound-washout measured after 10 days by microscopic analysis relative to control. The class given is functional. Summed up: (§2)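 Vero cells grown 2 days, then infected with metacyclic forms at 10:1. Drugs at IC25 added immediately after infection for 12 h at 37 °C, 5% CO2, then removed by washing. Cultures grown 10 days with medium renewed every 48 h. Methanol-fixed, Giemsa-stained preparations: % infected cells and amastigotes per infected cell over 200 host cells; trypomastigotes counted in the medium. Means of three experiments.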

For series [8], the system named is Trypanosoma cruzi. Briefly: Antitrypanosomal activity against Trypanosoma cruzi (IRHOD/CO/2008/SN3) infected in African green monkey Vero cells assessed as reduction in infection rate at IC25 treated for 12 hrs followed by compound-washout measured after 10 days by microscopic analysis relative to control. The class given is functional. The method in brief:
as §2

For series [9], the system named is Trypanosoma cruzi. Kind of series: Antitrypanosomal activity against Trypanosoma cruzi (IRHOD/CO/2008/SN3) infected in African green monkey Vero cells assessed as reduction in number of amastigotes at IC25 treated for 12 hrs followed by compound-washout measured after 10 days by microscopic analysis relative to control. The class given is functional. Summed up:
as §2

We go through one molecule from ChEMBL document CHEMBL3124881, “New perspectives on the synthesis and antichagasic activity of 3-alkoxy-1-alkyl-5-nitroindazoles” (Eur J Med Chem, 2014).

The source made the active and inactive calls. No cut-off for these calls is given here.

In the case of `O=C(Cn1ccnc1[N+](=O)[O-])NCc1ccccc1` [BENZNIDAZOLE], the result in series [1], in series [2], in series [3] and in [6] was Active. The survival in series [4] is 80%. Moreover, the Activity in [5] worked out at 23%. The “inhibition (INH)” value worked out at 41% in [7], 19% in series [8] and 37% in [9].
